Experiments:
[1] = molecular target: T1, Proto-oncogene tyrosine-protein kinase Src (Homo sapiens, UniProt P12931); experiment: Inhibitory activity against human c-Src Kinase was measured using ELISA assay
Outline: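 Src (3 units/reaction) and cdc2 substrate peptide were preincubated with compound for 10 min at 30 °C in 50 mM Tris-HCl pH 7.5, 10 mM MgCl2, 0.1 mM EGTA and 0.5 mM Na3VO4. ATP was added to 100 μM final, the reaction ran 1 h at 30 °C, and EDTA stopped it. Phosphotyrosine was read by ELISA kit.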

[2] = molecular target: T1, Proto-oncogene tyrosine-protein kinase Src; experiment: Inhibition of Src Kinase at 1 uM
[3] = molecular target: T1, Proto-oncogene tyrosine-protein kinase Src; experiment: Inhibition of Src Kinase at 0.1 mM ATP
Outline: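 Compound is preincubated 10 min at 30 °C, then the reaction is started with ATP (100 μM final) and run 1 h at 30 °C. It is stopped with EDTA and read by ELISA for tyrosine phosphorylation. Compounds are run in duplicate; values are the mean of at least two determinations.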

[4] = molecular target: T1, Proto-oncogene tyrosine-protein kinase Src; experiment: Inhibition of Src Kinase at 5 mM ATP
Outline: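 Same Src ELISA format: enzyme at 3 units/reaction, cdc2 peptide substrate, Tris-HCl pH 7.5/MgCl₂/EGTA/Na₃VO₄ buffer, and 10 min compound preincubation at 30 °C. ATP is raised to 5 mM to start the reaction, which runs 1 h at 30 °C. It is quenched with EDTA and phosphorylation is read by ELISA.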

[5] = molecular target: T1, Proto-oncogene tyrosine-protein kinase Src; experiment: Inhibition of Src Kinase at 1 mM ATP
Outline: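 Src ELISA kinase assay with Src (3 units/reaction) and cdc2 substrate peptide in Tris-HCl pH 7.5 buffer with MgCl₂, EGTA and vanadate. After a 10 min, 30 °C preincubation with compound, the reaction is started with ATP raised to 1 mM and run 1 h at 30 °C. It is stopped with EDTA and phosphotyrosine is detected by ELISA.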

T1 sequence (P12931 2-536 limits assumed): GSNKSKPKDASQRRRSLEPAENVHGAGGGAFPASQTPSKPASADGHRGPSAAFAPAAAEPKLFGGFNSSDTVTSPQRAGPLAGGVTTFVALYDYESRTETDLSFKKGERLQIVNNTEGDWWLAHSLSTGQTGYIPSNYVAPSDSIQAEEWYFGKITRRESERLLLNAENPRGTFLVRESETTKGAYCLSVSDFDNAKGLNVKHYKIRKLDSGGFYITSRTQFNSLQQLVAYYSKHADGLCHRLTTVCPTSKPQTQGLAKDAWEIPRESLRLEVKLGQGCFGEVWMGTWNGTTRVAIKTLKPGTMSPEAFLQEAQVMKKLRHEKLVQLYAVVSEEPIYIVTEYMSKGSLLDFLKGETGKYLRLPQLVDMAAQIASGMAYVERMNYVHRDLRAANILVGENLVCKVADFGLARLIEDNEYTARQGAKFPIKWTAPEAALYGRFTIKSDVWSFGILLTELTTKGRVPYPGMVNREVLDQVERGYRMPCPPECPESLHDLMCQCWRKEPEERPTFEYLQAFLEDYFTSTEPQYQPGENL

IC50 [1] [nM]	inhibition [2] [%]	Structure (SMILES)	other results
1200	–	COc1cccc2ncc(C#N)c(Nc3ccc(Cl)cc3Cl)c12	–
95	–	COc1cc2ncc(C#N)c(Nc3ccc(I)cc3Cl)c2cc1OC	–
320	–	COc1ccc2ncc(C#N)c(Nc3ccc(Cl)cc3Cl)c2c1	–
–	< 20	COc1cc2ncc(C(=O)O)c(Nc3ccc(Cl)cc3Cl)c2cc1OC	–
2200	–	COc1cc2ncc(C#N)c(Sc3ccc(Cl)cc3Cl)c2cc1OC	–
11	–	CCOc1cc2ncc(C#N)c(Nc3ccc(Cl)cc3Cl)c2cc1OCC	–
–	32	COc1cc2ncc(C#N)c(N(C)c3ccc(Cl)cc3Cl)c2cc1OC	–
–	< 20	N#Cc1cnc2cc(O)c(O)cc2c1Nc1ccc(Cl)cc1Cl	–
1100	–	COc1cc2ncc(C#N)c(Nc3cc(Cl)cc(Cl)c3)c2cc1OC	–
–	< 20	N#Cc1cnc2ccccc2c1Nc1ccc(Cl)cc1Cl	–
61	–	COc1cc2ncc(C#N)c(Nc3c(Cl)cccc3Cl)c2cc1OC	–
84	–	COc1cc2nccc(Nc3ccc(Cl)cc3Cl)c2cc1OC	–
250	–	COc1cc2ncc(C=O)c(Nc3ccc(Cl)cc3Cl)c2cc1OC	–
6.2	–	COc1cc2ncc(C#N)c(Nc3ccc(Cl)cc3I)c2cc1OC	–
30	–	COc1cc2ncc(C#N)c(Nc3ccc(Cl)cc3Cl)c2cc1OC	IC50 [3]: 23 nM; IC50 [4]: 270 nM; IC50 [5]: 130 nM
–	< 20	COc1cc2ncc(C#N)c(NC(=O)c3ccc(Cl)cc3Cl)c2cc1OC	–
53	–	COc1cc2ncc(C#N)c(Nc3ccc(Cl)cc3F)c2cc1OC	–
90	–	COc1cc2ncc(C#N)c(Nc3cccc(Cl)c3Cl)c2cc1OC	–
160	–	CCCCOc1cc2ncc(C#N)c(Nc3ccc(Cl)cc3Cl)c2cc1OCCCC	–
57	–	COc1cc2ncc(C#N)c(Nc3ccc(Cl)c(Cl)c3)c2cc1OC	–
–	37	COc1cc2ncc(C#N)c(Oc3ccc(Cl)cc3Cl)c2cc1OC	–

Further lines, the compound ahead of its results:

Structure (SMILES)	IC50 [1] [nM]	inhibition [2] [%]	other results
COc1cc2ncc(C#N)c(Nc3cc(Cl)ccc3Cl)c2cc1OC	40	–	–
COc1ccc2c(Nc3ccc(Cl)cc3Cl)c(C#N)cnc2c1	200	–	–
N#Cc1cnc2cc(OCCCN3CCOCC3)c(OCCCN3CCOCC3)cc2c1Nc1ccc(Cl)cc1Cl	19	–	–
COc1cc2ncc(C#N)c(NCc3ccc(Cl)cc3Cl)c2cc1OC	–	24	–
COc1cc2c(Nc3ccc(Cl)cc3Cl)c(C#N)cnc2cc1OCCCN1CCOCC1	3.8	–	–
COc1cc2ncc(CO)c(Nc3ccc(Cl)cc3Cl)c2cc1OC	–	< 20	–
CCOC(=O)c1cnc2cc(OC)c(OC)cc2c1Nc1ccc(Cl)cc1Cl	–	< 20	–
COc1cc2c(Nc3ccc(Cl)cc3Cl)c(C#N)cnc2cc1OCCCN1CCN(C)CC1	8.7	–	–
COc1cc2/c(=N/c3ccc(Cl)cc3Cl)c(C#N)cn(C)c2cc1OC	–	< 20	–
COc1cccc2c(Nc3ccc(Cl)cc3Cl)c(C#N)cnc12	–	< 20	–
COc1cc2c(Nc3ccc(Cl)cc3Cl)c(C#N)cnc2cc1OCCCN1CCC(O)CC1	3.5	–	–
COc1cc2ncc(C#N)c(Nc3ccc(Cl)cc3)c2cc1OC	53	–	–
COc1cc2ncc(C#N)c(Nc3ccc(Cl)cc3Br)c2cc1OC	10	–	–
COc1cc2ncnc(Nc3ccc(Cl)cc3Cl)c2cc1OC	250	–	–
COc1cc2ncc(C#N)c(Nc3ccccc3Cl)c2cc1OC	95	–	–
COc1cc2ncc(C(N)=O)c(Nc3ccc(Cl)cc3Cl)c2cc1OC	–	< 20	–
COc1cc(OC)c2c(Nc3ccc(Cl)cc3Cl)c(C#N)cnc2c1	–	52	–
COc1cc2ncc(C#N)c(Nc3ccc(Br)cc3Cl)c2cc1OC	15	–	–
COc1cc2ncc(C#N)c(Nc3ccc(Cl)cc3Cl)c2cc1OCCCN1CCOCC1	220	–	–

Reference: ChEMBL document CHEMBL1134365, “Synthesis and Src kinase inhibitory activity of a series of 4-phenylamino-3-quinolinecarbonitriles” (J Med Chem, 2001)
